Converted amounts (≈) assume the structure as drawn.
Legend:
[1] = test system: MDA-MB-435; experiment: Cytotoxicity against human MDA-MB-435 cells assessed as reduction in cell viability after 72 hrs by CellTiter 96 aqueous one solution assay; format: functional, cell-based; settings: MDA-MB-435, 72 h
Method in brief: (§1)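 Cells grown in RPMI 1640 with 10% FBS, penicillin and streptomycin; log-phase cells trypsinized, seeded, left overnight at 37 °C in 5% CO₂, then exposed 72 h to samples diluted from DMSO, with DMSO vehicle and paclitaxel control. Viability read by absorbance. IC50 taken relative to vehicle by nonlinear regression; triplicate, three independent experiments.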

[2] = test system: MDA-MB-231; experiment: Cytotoxicity against human MDA-MB-231 cells assessed as reduction in cell viability after 72 hrs by CellTiter 96 aqueous one solution assay; format: functional, cell-based; settings: MDA-MB-231, 72 h; method in brief: as §1
[3] = test system: HT-29; experiment: Cytotoxicity against human HT-29 cells assessed as reduction in cell viability after 72 hrs by CellTiter 96 aqueous one solution assay; format: functional, cell-based; settings: HT-29, 72 h; method in brief: as §1
[4] = test system: OVCAR-3; experiment: Cytotoxicity against human OVCAR3 cells assessed as reduction in cell viability after 72 hrs by CellTiter 96 aqueous one solution assay; format: functional, cell-based; settings: OVCAR-3, 72 h; method in brief: as §1
[5] = test system: HT-29; experiment: Inhibition of mitochondrial membrane potential in human HT-29 cells after 3 hrs by JC-1 staining based fluorescence assay; format: functional, cell-based; settings: HT-29, 3 h
[6] = target: Transcription factor p65 (Homo sapiens, UniProt Q04206); experiment: Inhibition of biotinylated consensus sequence binding to NF-kB p65 in human HeLa nuclear extracts after 3 hrs by ELISA
Sequence of Transcription factor p65 (Q04206 whole entry): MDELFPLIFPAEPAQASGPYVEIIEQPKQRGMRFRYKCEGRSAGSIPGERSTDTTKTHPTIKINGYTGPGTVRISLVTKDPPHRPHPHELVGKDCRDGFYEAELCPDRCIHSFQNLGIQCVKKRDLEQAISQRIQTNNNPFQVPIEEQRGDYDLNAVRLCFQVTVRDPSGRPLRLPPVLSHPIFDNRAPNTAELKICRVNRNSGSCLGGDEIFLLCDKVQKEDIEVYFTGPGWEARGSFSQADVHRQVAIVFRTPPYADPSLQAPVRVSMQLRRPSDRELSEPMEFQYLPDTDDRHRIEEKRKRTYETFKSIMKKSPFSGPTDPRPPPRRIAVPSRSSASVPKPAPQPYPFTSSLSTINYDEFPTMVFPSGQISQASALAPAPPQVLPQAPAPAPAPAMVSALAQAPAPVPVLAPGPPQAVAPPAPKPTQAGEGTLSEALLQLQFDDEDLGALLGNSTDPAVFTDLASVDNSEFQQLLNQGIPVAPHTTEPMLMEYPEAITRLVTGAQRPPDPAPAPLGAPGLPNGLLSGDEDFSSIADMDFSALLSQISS

[7] = test system: DU-145; experiment: Cytotoxicity against human DU145 cells assessed as reduction in cell viability after 72 hrs by CellTiter 96 aqueous one solution assay; format: functional, cell-based; settings: DU-145, 72 h
[8] = test system: HeLa; experiment: Cytotoxicity against human HeLa cells assessed as reduction in cell viability after 72 hrs by CellTiter 96 aqueous one solution assay; format: functional, cell-based

Row | Compound | IC50 [1] | IC50 [2] [µM] | IC50 [3] | IC50 [4] [µM] | IC50 [5] [µM] | IC50 [6] [µM] | IC50 [7] [µg/mL] | IC50 [8] [µg/mL]
1 | COc1cc(C=O)cc(OC)c1O | > 10 µM | > 10 | > 10 µM | > 10 | – | – | – | –
2 | CC(=O)/C=C/[C@]12O[C@@]1(C)C[C@@H](O)CC2(C)C | > 10 µM | > 10 | > 10 µM | > 10 | – | – | – | –
3 | C=C(C)[C@@H]1CC[C@]2(C(=O)OC)CC[C@]3(C(=O)O)[C@H](CC[C@@H]4[C@@]5(C)CC[C@H](O)C(C)(C)[C@@H]5CC[C@]43C)[C@@H]12 | – | > 10 | > 10 µM | – | > 10 | 1.5 | – | –
4 | CC(=O)CC[C@@H](C1=C[C@@](C)(O)CCC1=O)C(C)C | > 10 µM | > 10 | > 10 µM | > 10 | – | – | – | –
5 | C=C(C)[C@@H]1CC[C@]2(C(=O)O)CC[C@]3(CO)[C@H](CC[C@@H]4[C@@]5(C)CC[C@H](O)C(C)(C)[C@@H]5CC[C@]43C)[C@@H]12 | > 10 µM | > 10 | > 10 µM | > 10 | > 10 | > 10 | – | –
6 | C=C(C)[C@H](O)CC[C@](C)(O)[C@H]1CC[C@]2(C)[C@@H]1CC[C@@H]1[C@@]3(C)CC[C@H](O)C(C)(C)[C@@H]3CC[C@]12C | > 10 µM | > 10 | > 10 µM | > 10 | – | – | – | –
7 | CC1=CC(=O)CC(C)(C)[C@H]1/C=C/[C@@H](C)O | > 10 µM | > 10 | > 10 µM | > 10 | – | – | – | –
8 | COc1c(C)c(O)c2c(c1C)O[C@H](c1ccc(O)cc1)CC2=O | 6 µM | > 10 | > 10 µM | > 10 | – | – | – | –
9 | C[C@H]1[C@H](C)CC[C@]2(C(=O)O)CC[C@]3(C)C(=CC[C@@H]4[C@@]5(C)CC[C@H](OC(=O)c6ccc(Cl)cc6)C(C)(C)[C@@H]5CC[C@]43C)[C@H]12 | – | > 10 | > 10 µM | – | > 10 | > 10 | – | –
10 | COc1c(O)cc2c(=O)oc3c4c(cc5c(=O)oc1c2c35)OCO4 | > 10 µM | > 10 | > 10 µM | > 10 | > 10 | – | – | –
11 | COc1c(OC)c2oc(=O)c3cc4c(c5oc(=O)c(c1OC)c2c53)OCO4 | > 10 µM | – | > 10 µM | > 10 | > 10 | > 10 | – | –
12 | C=C(C)[C@@H]1CC[C@]2(C(=O)O)CC[C@]3(C)[C@H](CC[C@@H]4[C@@]5(C)C[C@@H](O)[C@H](OC(=O)/C=C/c6ccc(O)cc6)C(C)(C)[C@@H]5CC[C@]43C)[C@@H]12 | > 10 µM | > 10 | > 10 µM | > 10 | > 10 | 4.7 | – | –
13 | C=C(C)[C@@H]1CC[C@]2(C(=O)O)CC[C@]3(C(=O)O)[C@H](CC[C@@H]4[C@@]5(C)CC[C@H](O)C(C)(C)[C@@H]5CC[C@]43C)[C@@H]12 | > 10 µM | > 10 | > 10 µM | > 10 | > 10 | > 10 | – | –
14 | C=C(C)[C@@H]1CC[C@]2(C(=O)O)CC[C@]3(C)[C@H](CC[C@@H]4[C@@]5(C)CC[C@H](OC(=O)/C=C/c6ccc(O)c(OC)c6)C(C)(C)[C@@H]5CC[C@]43C)[C@@H]12 | – | > 10 | > 10 µM | – | 0.51 | 5.4 | – | –
15 | COc1cc2c(=O)oc3c(OC)c(O)cc4c(=O)oc(c1OC)c2c34 | > 10 µM | – | > 10 µM | > 10 | > 10 | 1.6 | – | –
16 | CC(=O)/C=C/[C@@]1(O)C(C)=CC(=O)CC1(C)C | > 10 µM | – | > 10 µM | > 10 | > 10 | – | – | –
17 | C=C(C)[C@@H]1CC[C@]2(C(=O)O)CC[C@]3(C)[C@H](CC[C@@H]4[C@@]5(C)C[C@@H](O)[C@H](O)C(C)(C)[C@@H]5CC[C@]43C)[C@@H]12 [ALPHITOLIC ACID] | > 10 µM | > 10 | > 10 µM | > 10 | > 10 | 8.7 | – | –
18 | C=C(C)[C@@H]1CC[C@]2(C(=O)O)CC[C@]3(C)[C@H](CC[C@@H]4[C@@]5(C)CC[C@H](O)C(C)(C)[C@@H]5CC[C@]43C)[C@@H]12 [BETULINIC ACID] | – | > 10 | > 10 µM | – | 3.5 | – | – | –
19 | C=C(C)[C@@H]1CC[C@]2(CO)CC[C@]3(C)[C@H](CC[C@@H]4[C@@]5(C)CC[C@H](O)C(C)(C)[C@@H]5CC[C@]43C)[C@@H]12 [BETULIN] | > 10 µM | > 10 | > 10 µM | > 10 | > 10 | 8.8 | – | –
20 | CC1=CC(=O)CC(C)(C)[C@@]1(O)/C=C/[C@@H](C)O [BLUMENOL A] | > 10 µM | > 10 | > 10 µM | > 10 | > 10 | > 10 | – | –
21 | CC1(C)CC[C@]2(CO)CC[C@]3(C)C(=CC[C@@H]4[C@@]5(C)CC[C@H](O)C(C)(C)[C@@H]5CC[C@]43C)[C@@H]2C1 [ERYTHRODIOL] | > 10 µM | > 10 | > 10 µM | > 10 | > 10 | > 10 | – | –
22 | CC1(C)C[C@H](O)C[C@@]2(C)OC(=O)C=C12 [LOLIOLIDE] | > 10 µM | > 10 | > 10 µM | > 10 | > 10 | > 10 | – | –
23 | CC1(C)CC[C@]2(C(=O)O)CC[C@]3(C)C(=CC[C@@H]4[C@@]5(C)CC[C@H](O)C(C)(C)[C@@H]5CC[C@]43C)[C@@H]2C1 [OLEANOLIC_ACID] | > 10 µM | > 10 | > 10 µM | > 10 | > 10 | 2.4 | – | –
24 | CC(=O)O[C@H]1C(=O)[C@@]2(C)[C@H]([C@H](OC(=O)c3ccccc3)[C@]3(O)C[C@H](OC(=O)[C@H](O)[C@@H](NC(=O)c4ccccc4)c4ccccc4)C(C)=C1C3(C)C)[C@]1(OC(C)=O)CO[C@@H]1C[C@@H]2O [PACLITAXEL] | 0.013 µM | 0.017 | 0.009 µM | 0.013 | – | – | – | –
25 | COc1c(C)c(O)c2c(=O)cc(-c3ccc(O)cc3)oc2c1C [SIDEROXYLIN] | > 10 µM | > 10 | > 10 µM | > 10 | > 10 | > 10 | – | –
26 | C[C@H]1[C@H](C)CC[C@]2(C(=O)O)CC[C@]3(C)C(=CC[C@@H]4[C@@]5(C)CC[C@H](O)C(C)(C)[C@@H]5CC[C@]43C)[C@H]12 [URSOLIC ACID] | 13.1 µg/mL | 5.9 | 11.1 µg/mL | – | 3.5 | 0.031 | 11.1 to 13.1 (≈ 24.3 to 28.7 µM) | 11.1 to 13.1 (≈ 24.3 to 28.7 µM)
27 | C[C@H]1[C@H](C)CC[C@]2(CO)CC[C@]3(C)C(=CC[C@@H]4[C@@]5(C)CC[C@H](O)C(C)(C)[C@@H]5CC[C@]43C)[C@H]12 [UVAOL] | > 10 µM | > 10 | > 10 µM | > 10 | > 10 | > 10 | – | –
